Results as given in ChEMBL document CHEMBL5724801, “EUbOPEN Chemogenomics Library - Multiplex” (2024).
“And” between values parts separate entries of the source, which are not always exact repeats. Identical values can stand only once.

Test system: Fibroblast
Experiment: Multiplex assay against human fibroblast
Assay type: toxicity, cell-based
Summary of the method: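 Imaging took place on a CQ1 microscope at 37°C and 5% CO2 once compound had been added to live cells stained at seeding with Hoechst33342, BioTracker Green Microtubule Cytoskeleton Dye, MitoTracker Red and Annexin V Alexa Fluor 680. CellPathfinder machine-learning gating classed cells as Hoechst high-intensity objects or normal cells, classed normal cells as having healthy, pyknosed or fragmented nuclei, and classed pyknosed cells as mitotic or apoptotic. Tubulin, mitochondrial-mass and membrane-permeability phenotypes are per cents of the healthy-nucleus cells.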

[1] = 12 h, 1 µM, compound concentration 1 uM
[2] = 12 h, 10 µM, compound concentration 10 uM
[3] = 24 h, 1 µM, compound concentration 1 uM
[4] = 24 h, 10 µM, compound concentration 10 uM
[5] = 48 h, 1 µM, compound concentration 1 uM
[6] = 48 h, 10 µM, compound concentration 10 uM

COC(c1ccccc1)(c1ccccc1)[C@H](Oc1nc(C)cc(C)n1)C(=O)O [AMBRISENTAN]
Population Apoptotic (%) [1]: 68% and 30% | Population Fragmented Nuclei (%) [1]: 13% and 18% | Population Healthy Nuclei (%) [1]: 66% and 56% | Population Hoechst High Intensity Objects (%) [1]: 1% and 4% | Population Membrane Permeable-Phenotype (%) [1]: 0% and 1% | Population Mitochondria Different-Phenotype (%) [1]: 4% and 6% | Population Mitotic Cells (%) [1]: 31% and 69% | Population Normal (%) [1]: 98% and 95% | Population Pyknosed Nuclei (%) [1]: 19% and 25% | Population Tubulin-Different-Phenotype (%) [1]: 29% and 37% | Total Cell Count [1]: 97 and 163 | Population Apoptotic (%) [2]: 56% and 33% | Population Healthy Nuclei (%) [2]: 70% and 25% | Population Hoechst High Intensity Objects (%) [2]: 5% and 4% | Population Membrane Permeable-Phenotype (%) [2]: 0% and 5% | Population Mitochondria Different-Phenotype (%) [2]: 11% and 0% | Population Mitotic Cells (%) [2]: 43% and 66% | Population Normal (%) [2]: 94% and 95% | Population Pyknosed Nuclei (%) [2]: 21% and 34% | Population Tubulin-Different-Phenotype (%) [2]: 25% and 35% | Total Cell Count [2]: 145 and 82 | Population Apoptotic (%) [3]: 62% and 34% | Population Fragmented Nuclei (%) [3]: 15% and 14% | Population Healthy Nuclei (%) [3]: 67% and 62% | Population Hoechst High Intensity Objects (%) [3]: 2% and 5% | Population Membrane Permeable-Phenotype (%) [3]: 0% and 3% | Population Mitochondria Different-Phenotype (%) [3]: 4% and 3% | Population Mitotic Cells (%) [3]: 37% and 65% | Population Normal (%) [3]: 97% and 94% | Population Pyknosed Nuclei (%) [3]: 17% and 23% | Population Tubulin-Different-Phenotype (%) [3]: 38% | Total Cell Count [3]: 95 and 158 | Population Apoptotic (%) [4]: 69% and 27% | Population Healthy Nuclei (%) [4]: 68% and 27% | Population Hoechst High Intensity Objects (%) [4]: 7% and 5% | Population Membrane Permeable-Phenotype (%) [4]: 0% and 5% | Population Mitochondria Different-Phenotype (%) [4]: 11% and 10% | Population Mitotic Cells (%) [4]: 30% and 72% | Population Normal (%) [4]: 92% and 94% | Population Pyknosed Nuclei (%) [4]: 18% and 26% | Population Tubulin-Different-Phenotype (%) [4]: 29% and 36% | Total Cell Count [4]: 149 and 73 | Population Apoptotic (%) [5]: 60% and 61% | Population Fragmented Nuclei (%) [5]: 19% and 24% | Population Healthy Nuclei (%) [5]: 64% and 54% | Population Hoechst High Intensity Objects (%) [5]: 4% and 0% | Population Membrane Permeable-Phenotype (%) [5]: 1% and 4% | Population Mitochondria Different-Phenotype (%) [5]: 5% and 10% | Population Mitotic Cells (%) [5]: 40% and 38% | Population Normal (%) [5]: 95% and 99% | Population Pyknosed Nuclei (%) [5]: 16% and 20% | Population Tubulin-Different-Phenotype (%) [5]: 28% and 42% | Total Cell Count [5]: 93 and 154 | Population Apoptotic (%) [6]: 61% and 71% | Population Healthy Nuclei (%) [6]: 71% and 31% | Population Hoechst High Intensity Objects (%) [6]: 7% and 3% | Population Membrane Permeable-Phenotype (%) [6]: 1% and 0% | Population Mitochondria Different-Phenotype (%) [6]: 10% and 0% | Population Mitotic Cells (%) [6]: 38% and 28% | Population Normal (%) [6]: 92% and 96% | Population Pyknosed Nuclei (%) [6]: 13% and 18% | Population Tubulin-Different-Phenotype (%) [6]: 34% and 62% | Total Cell Count [6]: 145 and 79

CCc1cc2cc(NS(=O)(=O)c3ccc(C#N)cc3)ccc2n(CC)c1=O
Population Apoptotic (%) [1]: 42% | Population Fragmented Nuclei (%) [1]: 16% and 27% | Population Healthy Nuclei (%) [1]: 64% and 40% | Population Hoechst High Intensity Objects (%) [1]: 1% and 6% | Population Membrane Permeable-Phenotype (%) [1]: 1% and 9% | Population Mitochondria Different-Phenotype (%) [1]: 3% and 7% | Population Mitotic Cells (%) [1]: 57% | Population Normal (%) [1]: 98% and 93% | Population Pyknosed Nuclei (%) [1]: 18% and 32% | Population Tubulin-Different-Phenotype (%) [1]: 24% and 39% | Total Cell Count [1]: 157 and 173 | Population Apoptotic (%) [2]: 42% and 18% | Population Fragmented Nuclei (%) [2]: 18% and 19% | Population Healthy Nuclei (%) [2]: 54% and 43% | Population Hoechst High Intensity Objects (%) [2]: 1% and 5% | Population Mitochondria Different-Phenotype (%) [2]: 5% and 6% | Population Mitotic Cells (%) [2]: 57% and 81% | Population Normal (%) [2]: 98% and 94% | Population Pyknosed Nuclei (%) [2]: 26% and 37% | Population Tubulin-Different-Phenotype (%) [2]: 65% and 74% | Total Cell Count [2]: 133 and 153 | Population Apoptotic (%) [3]: 53% and 43% | Population Fragmented Nuclei (%) [3]: 19% and 26% | Population Healthy Nuclei (%) [3]: 63% and 48% | Population Hoechst High Intensity Objects (%) [3]: 5% and 6% | Population Membrane Permeable-Phenotype (%) [3]: 1% and 9% | Population Mitochondria Different-Phenotype (%) [3]: 4% and 8% | Population Mitotic Cells (%) [3]: 46% and 56% | Population Normal (%) [3]: 94% and 93% | Population Pyknosed Nuclei (%) [3]: 17% and 25% | Population Tubulin-Different-Phenotype (%) [3]: 26% and 51% | Total Cell Count [3]: 157 and 164 | Population Apoptotic (%) [4]: 50% and 32% | Population Fragmented Nuclei (%) [4]: 19% and 22% | Population Healthy Nuclei (%) [4]: 58% and 38% | Population Hoechst High Intensity Objects (%) [4]: 2% and 9% | Population Membrane Permeable-Phenotype (%) [4]: 1% and 6% | Population Mitochondria Different-Phenotype (%) [4]: 6% and 12% | Population Mitotic Cells (%) [4]: 50% and 67% | Population Normal (%) [4]: 97% and 90% | Population Pyknosed Nuclei (%) [4]: 22% and 39% | Population Tubulin-Different-Phenotype (%) [4]: 59% and 72% | Total Cell Count [4]: 130 and 145 | Population Apoptotic (%) [5]: 52% and 37% | Population Fragmented Nuclei (%) [5]: 24% and 33% | Population Healthy Nuclei (%) [5]: 59% and 50% | Population Hoechst High Intensity Objects (%) [5]: 3% and 5% | Population Membrane Permeable-Phenotype (%) [5]: 0% and 12% | Population Mitochondria Different-Phenotype (%) [5]: 4% and 8% | Population Mitotic Cells (%) [5]: 47% and 62% | Population Normal (%) [5]: 96% and 94% | Population Pyknosed Nuclei (%) [5]: 15% and 16% | Population Tubulin-Different-Phenotype (%) [5]: 27% and 60% | Total Cell Count [5]: 150 and 156 | Population Apoptotic (%) [6]: 60% | Population Fragmented Nuclei (%) [6]: 17% and 30% | Population Healthy Nuclei (%) [6]: 62% and 48% | Population Hoechst High Intensity Objects (%) [6]: 1% and 7% | Population Mitochondria Different-Phenotype (%) [6]: 12% and 7% | Population Mitotic Cells (%) [6]: 40% and 39% | Population Normal (%) [6]: 98% and 92% | Population Pyknosed Nuclei (%) [6]: 19% and 20% | Population Tubulin-Different-Phenotype (%) [6]: 61% and 69% | Total Cell Count [6]: 129 and 145

C=CC(=O)N1CCC[C@@H](n2nc(C(=O)Nc3ccc(CC(=O)N(C)C)c(C)c3C)c3c(N)ncnc32)C1
Population Fragmented Nuclei (%) [1]: 10.1% and 3.17% | Population Healthy Nuclei (%) [1]: 56.73% and 73.02% | Population Hoechst High Intensity Objects (%) [1]: 0% | Population Membrane Permeable-Phenotype (%) [1]: 1.69% and 0.72% | Population Mitochondria Different-Phenotype (%) [1]: 9.32% and 5.8% | Population Mitotic Cells (%) [1]: 97.1% and 80% | Population Normal (%) [1]: 100% | Population Pyknosed Nuclei (%) [1]: 33.17% and 23.81% | Population Tubulin-Different-Phenotype (%) [1]: 14.41% and 5.8% | Total Cell Count [1]: 208 and 189 | Population Apoptotic (%) [2]: 5.56% and 8.57% | Population Fragmented Nuclei (%) [2]: 8.2% and 7.93% | Population Healthy Nuclei (%) [2]: 62.3% and 70.73% | Population Hoechst High Intensity Objects (%) [2]: 0% | Population Membrane Permeable-Phenotype (%) [2]: 9.65% and 7.76% | Population Mitochondria Different-Phenotype (%) [2]: 11.4% and 13.79% | Population Mitotic Cells (%) [2]: 94.44% and 91.43% | Population Normal (%) [2]: 100% | Population Pyknosed Nuclei (%) [2]: 29.51% and 21.34% | Population Tubulin-Different-Phenotype (%) [2]: 21.93% and 32.76% | Total Cell Count [2]: 183 and 164 | Population Apoptotic (%) [3]: 18.18% and 16.67% | Population Fragmented Nuclei (%) [3]: 12.88% and 6.53% | Population Healthy Nuclei (%) [3]: 68.24% and 78.39% | Population Hoechst High Intensity Objects (%) [3]: 0% | Population Membrane Permeable-Phenotype (%) [3]: 3.77% and 2.56% | Population Mitochondria Different-Phenotype (%) [3]: 7.55% and 8.33% | Population Mitotic Cells (%) [3]: 81.82% and 83.33% | Population Normal (%) [3]: 100% | Population Pyknosed Nuclei (%) [3]: 18.88% and 15.08% | Population Tubulin-Different-Phenotype (%) [3]: 13.21% and 10.26% | Total Cell Count [3]: 233 and 199 | Population Fragmented Nuclei (%) [4]: 12.56% and 7.73% | Population Healthy Nuclei (%) [4]: 67.34% and 70.72% | Population Hoechst High Intensity Objects (%) [4]: 0% | Population Membrane Permeable-Phenotype (%) [4]: 8.96% and 3.12% | Population Mitochondria Different-Phenotype (%) [4]: 9.7% and 14.06% | Population Mitotic Cells (%) [4]: 95% and 84.62% | Population Normal (%) [4]: 100% | Population Pyknosed Nuclei (%) [4]: 20.1% and 21.55% | Population Tubulin-Different-Phenotype (%) [4]: 23.13% and 33.59% | Total Cell Count [4]: 199 and 181 | Population Apoptotic (%) [5]: 13.79% and 22.22% | Population Fragmented Nuclei (%) [5]: 7.48% and 7.76% | Population Healthy Nuclei (%) [5]: 81.1% and 84.02% | Population Hoechst High Intensity Objects (%) [5]: 0% | Population Membrane Permeable-Phenotype (%) [5]: 0.97% and 1.63% | Population Mitotic Cells (%) [5]: 86.21% and 77.78% | Population Normal (%) [5]: 100% | Population Pyknosed Nuclei (%) [5]: 11.42% and 8.22% | Population Tubulin-Different-Phenotype (%) [5]: 5.34% and 12.5% | Total Cell Count [5]: 254 and 219 | Population Apoptotic (%) [6]: 22.22% and 18.75% | Population Fragmented Nuclei (%) [6]: 7.14% and 11.46% | Population Healthy Nuclei (%) [6]: 84.29% and 80.21% | Population Hoechst High Intensity Objects (%) [6]: 0% | Population Membrane Permeable-Phenotype (%) [6]: 3.39% and 5.84% | Population Mitochondria Different-Phenotype (%) [6]: 12.99% and 3.9% | Population Mitotic Cells (%) [6]: 77.78% and 81.25% | Population Normal (%) [6]: 100% | Population Pyknosed Nuclei (%) [6]: 8.57% and 8.33% | Population Tubulin-Different-Phenotype (%) [6]: 19.21% and 29.22% | Total Cell Count [6]: 210 and 192
